High-throughput results (PubChem)
EBNA-1 inh – EBNA-1 DNA-binding inhibitors, primary screen, biochemical, fluorescence polarization; inhibition, % at 14.8 µM; 300,000 tested, 0.34% active; in the data active = inhibition above about 28%
PfG6PD inh – PfG6PD enzyme inhibitors, primary screen, biochemical, fluorescence intensity, uHTS. inhibition, % at 20 µM. 350,000 tested, 0.78% active. PfGluPho enzyme, NADPH resazurin-diaphorase fluorescence. glucose-6-phosphate dehydrogenase-6-phosphogluconolactonase (Plasmodium falciparum 3D7). AID 504690, 2011;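 active = inhibition reaching at least a set limit at 20 µM in the primary screen, cut at about 59% in these data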;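 also: 0% = DMSO wells with substrate and 100% = DMSO wells lacking glucose-6-phosphate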
ZTA DNA inh – ZTA (EBV) inhibition in EBNA-1 counter-screen. AID 2234. 320,000 tested, 0.15% active. inhibition, % at 11 µM. ZTA-DNA binding, fluorescence polarization. P03206; in the data active = inhibition above about 33%
Target sequence (P03206 whole entry, looked up): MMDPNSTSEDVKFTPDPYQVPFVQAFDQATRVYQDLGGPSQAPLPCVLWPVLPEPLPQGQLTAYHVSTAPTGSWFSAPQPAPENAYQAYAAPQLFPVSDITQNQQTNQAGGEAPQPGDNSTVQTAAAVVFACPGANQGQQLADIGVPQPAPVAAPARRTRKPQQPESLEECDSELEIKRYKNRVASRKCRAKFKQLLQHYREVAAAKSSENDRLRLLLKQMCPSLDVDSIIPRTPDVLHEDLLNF
UBC13 inh – UBC13 polyubiquitin chain formation inhibitors, primary screen, biochemical, TR-FRET, uHTS. Ubiquitin-conjugating enzyme E2 N (Homo sapiens), P61088. inhibition, % at 20 µM. 330,000 tested, 0.47% active; in the data active = inhibition above about 45%, passing the limit was not always enough; inconclusive = no clear call, values can overlap the other calls
Target sequence (P61088 whole entry, looked up): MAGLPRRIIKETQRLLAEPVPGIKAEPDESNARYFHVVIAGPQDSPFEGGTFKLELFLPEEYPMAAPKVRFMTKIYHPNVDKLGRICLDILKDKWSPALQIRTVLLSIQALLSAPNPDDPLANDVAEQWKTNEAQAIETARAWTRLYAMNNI
M18AAP inhibitor – PfM18AAP inhibitors, malaria aminopeptidase, primary screen, biochemical, QFRET, recombinant enzyme; H-Glu-NHMec fluorogenic cleavage; inhibition, % at 7.35 µM; 290,000 tested, 1.2% active; AID 1822, 2009;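 active = inhibition above the campaign mean inhibition over all tested compounds plus 3 SD, cut at about 28% in these data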;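 also: 0% = plate median of test compound wells and 100% = 2 mM ZnCl2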
Apaf-1 inh – inhibitors of human Apaf-1 apoptosome, primary screen, biochemical, DEVD-Rh110 fluorescence, uHTS. AID 489030, 2010. Apoptotic protease-activating factor 1 (Homo sapiens), O14727. inhibition, % at 20 µM. reconstituted apoptosome caspase-3 activity. 330,000 tested, 0.71% active; active = inhibition of at least 40% at 20 µM;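 also: plate controls were DMSO wells for no effect and DEVD-CHO caspase inhibitor wells for full effect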
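Medium: Hepes buffer, pH 7.5 / System: biochemical Apaf-1 apoptosome reconstitution / Measured by: Rh110 fluorescence, excitation 480 nm, emission 540 nm / Times: compound with Apaf-1, dATP, procaspase-3 30 min, then 50 min reaction, room temperature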
Numbers without * were called inactive; i = inactive; ? = inconclusive; . = no result shown; + = active, no number. A selection: hits, their analogues and other compounds. The true share with any hit is near 2.9%.

SMILES | EBNA-1 inh | PfG6PD inh | ZTA DNA inh | UBC13 inh | M18AAP inhibitor | Apaf-1 inh
CCn1ncc(Br)c1C(=O)Nc1ccc(-c2ccno2)cc1 | -9 | 18 | 0 | 6 | -7 | 4
CCCCN(C)C(=S)Nc1ccc(Oc2ccccc2)cc1 | -3 | 4 | 0 | 7 | -1 | 8
CC1CCc2c(sc(NC(=O)CCCn3cnc([N+](=O)[O-])n3)c2C(N)=O)C1 (stereo unspecified) | 9 | -10 | 2 | 1 | 6 | -8
COc1ccccc1N1CCN(C(=O)c2cc(C(C)(C)C)oc2C)CC1 | 5 | -4 | 20 | 7 | 29* | -380
O=C(Nc1nnc(-c2ccccc2Cl)o1)c1cccnc1 | 4 | -13 | 0 | -17 | 30* | -8
O=S(=O)(NCC1NCCc2ccccc21)c1ccccc1 (stereo unspecified) | -8 | 6 | 4 | 2 | -5 | 11
CSc1ncnc2c1ncn2CCCNCc1ccc(C)o1 | . | 5 | . | . | . | .
Cc1ccccc1CSc1nc2[nH]ncc2c(=O)[nH]1 | -12 | 0 | -2 | -3 | 31* | -3
O=C(Nc1ccc2oc(-c3ccncc3)nc2c1)c1ccccc1 | 9 | -2 | 10 | 12 | -8 | -3
Cc1cc(N2C(=O)C=CC2=O)c([N+](=O)[O-])cc1C | 10 | 91* | -6 | -10 | -4 | -3
COc1cc2nc3n(c(=O)c2cc1OC)-c1ncccc1C(=O)NC3Cc1ccccc1 (stereo unspecified) | . | -21 | . | . | . | .
CC(=O)C1C(=O)c2c(cccc2[N+](=O)[O-])C1=Nc1ccc(S(N)(=O)=O)cc1 (stereo unspecified) | -9 | 4 | -31 | -2 | 31* | 5
COc1ccccc1/C=N/NC(=O)CO | 1 | 25 | 10 | 1 | 1 | -15
COc1ccc2cc3cc(C(=O)NCCN4CCN(c5ccccc5F)CC4)oc3nc2c1 | 6 | 19 | 1 | 13 | -6 | 18
CCOC(=O)c1[nH]cnc1C(=O)N1CCN(C(=O)OC(C)(C)C)CC1 | . | -3 | 11 | 8 | . | -11
O=C1CCN(N=Nc2cccc(Cl)c2)N1 | -6 | . | 5 | -16 | 31* | 12
COc1ccc(C(CNC(=O)c2cccc(NS(=O)(=O)c3ccccc3)c2)N2CCCC2)cc1 (stereo unspecified) | . | 50 | . | . | . | .
O=C(NCc1cccs1)c1ccc(Cl)c(S(=O)(=O)N2CCCC2)c1 | -8 | -3 | -7 | -8 | -1 | 15
CCc1ccc(NC(=O)NNC(=O)c2ccc3ccccc3c2O)cc1 | . | -38 | . | 9 | 29* | 11
O=S(=O)(NCC(c1ccco1)N1CCc2ccccc2C1)c1ccc(Br)cc1 (stereo unspecified) | -5 | 15 | -17 | 0 | . | 26
Cc1ccc(-n2c(C)n[nH]c2=S)cc1 | 17 | 23 | 14 | . | 30* | .
COc1cc(CCC(=O)NCCc2ccc(F)cc2)cc(OC)c1OC | -9 | -1 | -12 | -5 | -11 | 39
C[C@H](CO)N1C[C@H](C)[C@H](CN(C)S(=O)(=O)c2ccccc2F)OCc2cnnn2CCCC1=O | . | 2 | . | . | . | .
Cc1ccc(Cl)cc1NC(=O)C1CC1c1ccccc1 (stereo unspecified) | -6 | 12 | -6 | -1 | -6 | 20
O=C(N/N=C/c1ccc(O)c(O)c1)c1ccc(-n2cnnn2)cc1 | . | 15 | -14 | -4 | . | -10
SMILES | EBNA-1 inh | PfG6PD inh | ZTA DNA inh | UBC13 inh | M18AAP inhibitor | Apaf-1 inh
CS(=O)(=O)N1CCc2cc(C(=O)N3CCN(c4ccc(F)cc4)CC3)ccc21 | -9 | -8 | -1 | -8 | 3 | -4
CC(C)CC1Nc2ccc(C(=O)NCc3ccc4c(c3)OCO4)cc2NC1=O (stereo unspecified) | -10 | -17 | -7 | 2 | 29* | 15
O=[N+]([O-])c1ccc(N2CCN(c3ccccc3Cl)CC2)cn1 | -7 | -11 | -11 | -3 | 32* | 15
COc1cccc(CCC(=O)Nc2cccc(S(=O)(=O)N3CCCC3)c2)c1OC | . | -6 | -1 | 4 | . | 3
CC(C(=O)N(C)C1CCS(=O)(=O)C1)N1C(=O)/C(=C/c2ccco2)SC1=S (stereo unspecified) | 3 | 19 | -2 | -11 | 31* | 2
CN1CCN(c2cc(N3CCN(C(=O)c4ccco4)CC3)c3c4c(onc24)-c2ccccc2C3=O)CC1 | 1 | 74* | 16 | i | 16 | 82*
COC1=C(C)C(=O)C2=C(C1=O)C1C3CC4=C(C(=O)C(OC)=C(C)C4=O)C(CNC(=O)C(C)=O)N3C(C#N)C(C2)N1C (stereo unspecified) | . | 120* | . | . | . | .
CC1(C)Cc2nc3sc(C(=O)NCCO)c(N)c3cc2CO1 | -10 | 2 | -2 | -7 | 31* | -2
CCNc1nc(NCC)n2c(SCC(=O)Nc3ccc(C(F)(F)F)cc3[N+](=O)[O-])nnc2n1 | 6 | 6 | -3 | 3 | 5 | 21
NS(=O)(=O)c1ccc(CCNC(=O)COC(=O)CC(c2ccccc2)c2ccccc2)cc1 | 6 | 2 | -1 | -2 | 14 | 15
CCN(CC)S(=O)(=O)c1cc(C(=O)N(C)CC(=O)Nc2ccc(Cl)cc2)ccc1Cl | 8 | 9 | 5 | 8 | 9 | 14
O=C(N/N=C\c1ccc(-c2ccccc2[N+](=O)[O-])o1)C1COc2cc3ccccc3cc2O1 (stereo unspecified) | -1 | 31 | 3 | -35 | 5 | 81*
CCc1sc(C(=O)Nc2ccc(NC(C)=O)cc2)cc1C | 8 | 2 | 22 | 3 | 0 | -2
COCc1ccc(C(=O)N2CCCC(CCC(=O)NCc3ccccc3F)C2)o1 (stereo unspecified) | -8 | -4 | -11 | -7 | -5 | -2
O=C(NCc1ccc(Cl)cc1)c1ccccc1CCc1ccccc1 | 31* | -1 | -11 | -4 | -9 | 14
O=C(O)CCC(=O)N1N=C(c2ccccc2)CC1c1ccc2c(c1)OCO2 (stereo unspecified) | . | -28 | . | -3 | 7 | -6
O=[N+]([O-])c1cc(-c2ncccn2)c([N+](=O)[O-])s1 | -5 | 123* | 0 | -42 | -49 | -2
C#CCCOC(=O)N1C2=NC(C(=O)OC)=C(C(=O)OC)[C@@H]3N(CC=C)c4ccccc4[C@]23C[C@H]1C(=O)OC | 0 | 11 | 3 | -4 | . | 5
CCN(CC)C(=O)C1=C(C)N(CCCOC)C(=O)C(CC(=O)NCCCN(C)C)C1 (stereo unspecified) | . | -12 | . | . | . | .
O=S(=O)(Nc1ccc(O)c2ccccc12)c1cccs1 | -2 | 36 | 10 | -14 | 22 | 52*
Cc1nc(N)sc1-c1csc(Nc2cccc(O)c2)n1 | 0 | 27 | 12 | 6 | 31* | -12
O=c1c2ccccc2cnn1Cc1nnc(-c2cccs2)o1 | 1 | -9 | 6 | -1 | 1 | 4
Cc1ccc2nc(SCC(=O)Nc3ccc4[nH]c(=O)[nH]c4c3)[nH]c2c1 | . | 46 | . | -6 | . | 15
CCN(CC)c1ccc2c(-c3ccc(S(=O)(=O)O)cc3S(=O)(=O)[O-])c3ccc(=[N+](CC)CC)cc-3oc2c1 | 200* | -405 | + | -202 | 5 | -5
